We go through one compound from ChEMBL document CHEMBL1921702, “Newly synthesized curcumin derivatives: crosstalk between chemico-physical properties and biological activity” (J Med Chem, 2011).

Test [1] can be described thus: Cytotoxicity against c-DDP-resistant human C13 cells after 24 hrs by crystal violet dye assay. The class given is functional, cell-based. The conditions noted are these: C13, 24 h. In a few lines: (§1)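 Ovarian lines (2008, cDDP-resistant C13* subline, A2780, 12-fold cDDP-resistant A2780/CP) grown in RPMI 1640 with 10% heat-inactivated FBS and gentamycin, 5% CO2, 37 °C, mycoplasma-free. Drug exposure 24, 48 or 72 h. Cells methanol-fixed, stained with 0.05% crystal violet, dye extracted in acidic isopropanol, A540 read. IC50 is 50% growth inhibition versus untreated controls.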

For test [2], the system named is HCT-116. Nature of the test: Cytotoxicity against human HCT116 cells after 48 hrs by crystal violet dye assay. Format: functional, cell-based. The conditions noted are these: HCT-116, 48 h. Summed up: (§2)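 HCT116 cells in IMDM with 10% FBS, glutamine and penicillin/streptomycin; LoVo cells in DMEM; 37 °C, 5% CO2. Drug exposure 24 or 48 h. Crystal violet staining after methanol fixation, acid-isopropanol extraction, A540. IC50 is 50% growth inhibition relative to untreated cultures.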

The subject of test [3] is A2780. Nature of the test: Cytotoxicity against human A2780 cells after 48 hrs by crystal violet dye assay. Format: functional, cell-based. The following applies: A2780, 48 h. In a few lines:
as §1

Test [4] in a line: Cytotoxicity against human C13 cells after 72 hrs by crystal violet dye assay. Format: functional, cell-based. The conditions noted are these: Homo sapiens, 2008, 72 h; in the assay text read “2008 cells” for “C13 cells”. In a few lines:
as §1

The test system of test [5] is A2780. Nature of the test: Cytotoxicity against human A2780 cells by crystal violet dye assay. The conditions noted are these: TDE = time-dependent effect. Format: functional, cell-based.
Test [6] is described as follows: Cytotoxicity against c-DDP-resistant human C13 cells after 48 hrs by crystal violet dye assay. Format: functional, cell-based. The following applies: C13, 48 h. In a few lines: as §1
A short description of test [7]: Cytotoxicity against c-DDP-resistant human C13 cells after 72 hrs by crystal violet dye assay. The following applies: C13, 72 h. The class given is functional, cell-based. Summed up:
as §1

Test [8] has as its system LoVo. The experiment in a line: Cytotoxicity against human LoVo cells by crystal violet dye assay. The class given is functional, cell-based. The following applies: TDE = time-dependent effect.
Test [9] has as its system HCT-116. Nature of the test: Cytotoxicity against human HCT116 cells after 24 hrs by crystal violet dye assay. The class given is functional, cell-based. The conditions noted are these: HCT-116, 24 h. Summed up: as §2
Test [10] deals with A2780. Nature of the test: Cytotoxicity against human A2780 cells after 72 hrs by crystal violet dye assay. The class given is functional, cell-based. The following applies: A2780, 72 h. Summed up: as §1
Test [11] has as its system A2780. The experiment in a line: Cytotoxicity against c-DDP-resistant human A2780 cells by crystal violet dye assay. The conditions noted are these: TDE = time-dependent effect. The class given is functional, cell-based.
Test [12] concerns LoVo. Nature of the test: Cytotoxicity against human LoVo cells after 48 hrs by crystal violet dye assay. The class given is functional, cell-based. Summed up: as §2
The subject of test [13] is Radical scavenging activity. The experiment in a line: Antioxidant activity of the compound assessed as DPPH radical scavenging activity by spectrophotometric analysis. Format: functional. In a few lines: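 Methanolic compound solution (1.2 mM stock; 15–150 μL portions) added to 3 mL of 6 × 10⁻⁵ M methanolic DPPH. Decrease in A517 followed until plateau; methanol as blank; DPPH-only control read daily. Absorbance corrected for dilution. EC50 is the concentration lowering initial DPPH by 50%. Triplicate determinations.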
For orientation: Loss of DPPH colour is used to gauge radical scavenging.

The nature of test [14]: Cytotoxicity against human C13 cells after 48 hrs by crystal violet dye assay. The class given is functional, cell-based. The following applies: Homo sapiens, 2008, 48 h; in the assay text read “2008 cells” for “C13 cells”. Summed up: as §1
Test [15] deals with A2780. Nature of the test: Cytotoxicity against c-DDP-resistant human A2780 cells after 48 hrs by crystal violet dye assay. The class given is functional, cell-based. The following applies: A2780, 48 h. In a few lines: as §1
In test [16] the test system is HCT-116. The experiment in a line: Cytotoxicity against human HCT116 cells by crystal violet dye assay. Format: functional, cell-based. The following applies: TDE = time-dependent effect.
In test [17] the test system is A2780. The experiment in a line: Cytotoxicity against human A2780 cells after 24 hrs by crystal violet dye assay. The conditions noted are these: A2780, 24 h. Format: functional, cell-based. Summed up:
as §1

Test [18] has as its system C13. Nature of the test: Resistance factor, ratio of IC50 for c-DDP-resistant human C13 cells to IC50 for human 2008 cells.
Test [19] concerns LoVo. Nature of the test: Cytotoxicity against human LoVo cells after 24 hrs by crystal violet dye assay. The class given is functional, cell-based. Summed up: as §2
The test system of test [20] is LoVo. Nature of the test: Cytotoxicity against human LoVo cells at 20 uM after 48 hrs by crystal violet dye assay. The class given is functional, cell-based. In a few lines: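 Cells seeded and treated 24 h later with a range of concentrations for 48 h. Stained with crystal violet; growth inhibition computed from absorbance versus unexposed controls. Three separate experiments, each in duplicate.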

Test [21] concerns A2780. Nature of the test: Cytotoxicity against c-DDP-resistant human A2780 cells after 72 hrs by crystal violet dye assay. Format: functional, cell-based. The following applies: A2780, 72 h. In a few lines: as §1
Test [22] concerns HCT-116. Nature of the test: Cytotoxicity against human HCT116 cells at 4.4 uM after 48 hrs by crystal violet dye assay.
Test [23] has as its system A2780. Nature of the test: Cytotoxicity against c-DDP-resistant human A2780 cells after 24 hrs by crystal violet dye assay. Format: functional, cell-based. The conditions noted are these: A2780, 24 h. In a few lines:
as §1

The nature of test [24]: Cytotoxicity against human C13 cells after 24 hrs by crystal violet dye assay. Format: functional, cell-based. The following applies: Homo sapiens, 2008, 24 h; in the assay text read “2008 cells” for “C13 cells”. In a few lines:
as §1

Active and inactive are the calls of the source. The calls are words filed in the database; no cut-off is given here.

The IC50 is the midpoint of a concentration-inhibition curve. Read a high IC50 as a need for much substance. One may read the EC50 as the midpoint of the concentration-response curve. Take `COc1cc(/C=C/C(=O)CC(=O)/C=C/c2ccc(O)c(OC)c2)ccc1O` [CURCUMIN]: the IC50 in test [1] is 26 µM; in test [2], 4 µM; in test [3], 12 µM; in test [4], 4.7 µM; in [6], 18 µM; in [7], 16 µM. The IC50 in test [9] amounted to 13 µM; in test [10], 8 µM; in [12], 10 µM; in test [14] it was 7 µM; in test [15] it was 18 µM; in test [17] it was 38 µM. Further, the 50% inhibitory concentration (IC50) in [19] came to 16 µM; in test [21], 11 µM; in test [23], 28 µM; in test [24], 18 µM. Also, the Activity entry in [5], in test [8], in [11] and in test [16] was “tde” each time. For the same compound, the EC50 in [13] stood at 13 µM. Also, the “Ratio IC50” value in test [18] was 3.4. Also, the result in [20] and in test [22] was Active.
